Source: ChEMBL document CHEMBL1146820, “Parallel solid-phase synthesis of disubstituted (5-biphenyltetrazolyl) hydantoins and thiohydantoins targeting the growth hormone secretagogue receptor” (Bioorg Med Chem Lett, 2004)

biological target: Growth hormone secretagogue receptor type 1 (Homo sapiens, UniProt Q92847); experiment: Inhibition of ghrelin binding to Growth hormone secretagogue receptor expressed in BHK cells; assay type: cell-based
Summary of the method: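 Competition binding against ¹²⁵I-ghrelin at the human GHS receptor expressed in BHK cells. Values are displacement of the radiolabelled ghrelin tracer by the test compounds.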

Sequence of Growth hormone secretagogue receptor type 1 (Q92847 whole entry): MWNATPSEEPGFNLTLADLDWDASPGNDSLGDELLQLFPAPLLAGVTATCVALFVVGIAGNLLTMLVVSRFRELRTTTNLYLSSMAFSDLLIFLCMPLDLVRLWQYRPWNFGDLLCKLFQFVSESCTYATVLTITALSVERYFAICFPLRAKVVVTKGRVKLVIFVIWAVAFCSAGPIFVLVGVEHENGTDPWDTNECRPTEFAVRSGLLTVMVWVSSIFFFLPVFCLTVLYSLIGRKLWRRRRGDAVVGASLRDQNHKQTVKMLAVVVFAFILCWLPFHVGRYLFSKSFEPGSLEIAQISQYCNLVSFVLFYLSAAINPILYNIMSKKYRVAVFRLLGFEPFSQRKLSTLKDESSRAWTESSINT

Row | IC50 [µM] | SMILES
1 | > 100 | CN(C)c1ccc(N2C(=O)[C@H](CCc3ccccc3)N(Cc3ccc(-c4ccccc4-c4nn[nH]n4)cc3)C2=S)cc1
2 | > 100 | NCCCN1C(=O)[C@H](CCc2ccccc2)N(Cc2ccc(-c3ccccc3-c3nn[nH]n3)cc2)C1=O
3 | 0.6 | O=C1[C@H](CCc2ccccc2)N(Cc2ccc(-c3ccccc3-c3nn[nH]n3)cc2)C(=O)N1CCCN1CCCCC1
4 | 1.3 | O=C1[C@H](CCc2ccccc2)N(Cc2cc(-c3ccccc3-c3nn[nH]n3)cs2)C(=O)N1CCCN1CCCCC1
5 | 1.6 | O=C1[C@H](CCc2ccccc2)N(Cc2ccc(-c3ccccc3-c3nn[nH]n3)cc2F)C(=O)N1CCCN1CCCCC1
6 | > 100 | CN(C)C(=O)CCN1C(=O)[C@H](CCc2ccccc2)N(Cc2ccc(-c3ccccc3-c3nn[nH]n3)cc2)C1=O
7 | 35 | CN(C)CCCN1C(=O)[C@H](Cc2ccccc2)N(Cc2ccc(-c3ccccc3-c3nn[nH]n3)cc2)C1=S

Second part, the compound before the results:

Row | SMILES | IC50 [µM]
8 | O=C1[C@H](CCc2ccccc2)N(Cc2ccc(-c3ccccc3-c3nn[nH]n3)s2)C(=O)N1CCCN1CCCCC1 | 15
9 | O=C1[C@H](CCc2ccccc2)N(Cc2ccc(-c3ccccc3-c3nn[nH]n3)cc2)C(=O)N1CCCN1CCCC1 | 1.1
10 | O=C1[C@H](CCc2ccccc2)N(Cc2ccc(-c3ccccc3-c3nn[nH]n3)cc2)C(=S)N1CCCN1CCOCC1 | 45
11 | CN(C)CCCN1C(=O)[C@H](CCc2ccccc2)N(Cc2ccc(-c3ccccc3-c3nn[nH]n3)cc2)C1=S | 8.2
12 | O=C1[C@H](Cc2c[nH]c3ccccc23)N(Cc2ccc(-c3ccccc3-c3nn[nH]n3)cc2)C(=O)N1C1CCNCC1 | 50
13 | CN(C)CCCN1C(=O)[C@H](CCc2ccccc2)N(Cc2ccc(-c3ccccc3-c3nn[nH]n3)cc2)C1=O | 4
14 | CN(C)CCCN1C(=O)[C@H](c2ccccc2)N(Cc2ccc(-c3ccccc3-c3nn[nH]n3)cc2)C1=S | 35
